The source made the active and inactive calls. The rule behind the calls is not given here.
Legend:
[1] = Lipophilicity, log D at pH 7.4 by miniatured shake flask method; type: physicochemical; conditions: buffer
Procedure, shortened: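 Octanol-saturated 0.1 M phosphate pH 7.4 containing analyte at 1 μM, overlaid with octanol at two volume ratios, three wells each. Shaken 2 h at 25 °C, then centrifuged; aqueous phase measured by LC-MS. log D computed from depletion. Accepted when the ratio means agree within 0.1.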

[2] = AUC (0 to 24 hrs) in plasma of urinary tract infection C3H/HeN mouse model at 50 mg/kg, iv administered as single dose measured after 6 hrs by LC-MS analysis; type: ADME, organism-based; set-up: time < 24 hr, dose 50 mg/kg, route intravenous
Procedure, shortened: (§1)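 Female C3H/HeN mice (19-25 g) dosed once iv at 50 mg/kg in 100 μL PBS via tail vein. Blood and urine (10 μL) sampled at 6 min, 30 min, 1, 2, 4, 6, 8 and 24 h. Proteins precipitated with methanol, centrifuged, and supernatant quantified by LC-MS.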

[3] = Stability of the compound in simulated gastrointestinal fluid assessed as compound remaining after 2 hrs by LC-MS analysis; type: physicochemical; conditions: read-out: Stability
[4] = molecular target: Mannose-binding protein C (Homo sapiens) (UniProt P11226); assay: Binding affinity to MBP at 1 mM
Sequence of Mannose-binding protein C (Homo sapiens) (P11226 whole entry): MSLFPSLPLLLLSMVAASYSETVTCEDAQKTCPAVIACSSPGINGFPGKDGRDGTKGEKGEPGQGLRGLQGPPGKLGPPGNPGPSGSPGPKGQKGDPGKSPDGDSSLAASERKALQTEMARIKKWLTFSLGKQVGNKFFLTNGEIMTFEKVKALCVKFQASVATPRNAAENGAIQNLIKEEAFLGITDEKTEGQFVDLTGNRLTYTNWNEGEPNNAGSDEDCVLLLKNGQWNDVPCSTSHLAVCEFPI
Procedure, shortened: (§2)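 FimH-CRD (10 μg/mL), DC-SIGN-CRD-Fc (2.5 μg/mL) or MBP (10 μg/mL) coated overnight at 4 °C in 20 mM HEPES pH 7.4, 150 mM NaCl, 10 mM CaCl2. Competition against streptavidin-peroxidase TM-PAA polymer as in the FimH ELISA, test compounds at 1 mM. D-mannose at 50 mM as positive control.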

[5] = Cmax in urine of urinary tract infection C3H/HeN mouse model at 50 mg/kg, iv administered as single dose measured after 6 hrs by LC-MS analysis; type: ADME, organism-based; set-up: dose 50 mg/kg, route intravenous; procedure, shortened: as §1
Escherichia coli [6] = assay: Antibacterial activity against Escherichia coli […] infected in urinary tract infection C3H/HeN mouse model assessed as log reduction in bacterial count in kidney of mouse at 50 mg/kg, iv administered as single dose 1 hr before infection and measured after 3 hrs post infection; type: functional, organism-based; set-up: dose 50 mg/kg
Procedure, shortened: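 Female C3H/HeN mice given antagonist iv (100 μL PBS, tail vein) or po as suspension, then infected. Infection: isoflurane anaesthesia, bladder emptied, 50 μL UTI89 at about 10^9-10^10 CFU/mL via transurethral catheter. Six mice per group, killed 3 h post-inoculation. Kidneys plated on EMB agar. Reduction taken against the 3 h untreated control mean; Mann-Whitney test.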

Escherichia coli [7] = assay: Antibacterial activity against Escherichia coli […] infected in urinary tract infection C3H/HeN mouse model assessed as log reduction in bacterial CFU in urine of mouse at 50 mg/kg, po administered as single dose 1 hr before infection and measured after 3 hrs post infection; type: functional; conditions: route intravenous, in the assay text read “iv administered” for “po administered”
[8] = Plasma protein binding […] by LC-MS analysis; type: ADME, cell-free; conditions: read-out: PPB (converted)
[9] = Permeability of the compound assessed as membrane retention by PAMPA method; type: ADME
Procedure, shortened: (§3)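 PAMPA with GIT-0 lipid, donor analyte 50 μM at pH 5.0, 6.2 and 7.4 in quadruplicate, 16 h undisturbed incubation. Donor and acceptor quantified by UV and LC-MS.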

[10] = molecular target: Type 1 fimbrin D-mannose specific adhesin (Escherichia coli K-12) (UniProt P08191); assay: Ratio IC50 for compound to IC50 for n-heptyl R-D-mannopyranoside for His-tagged FimH expressed in Escherichia coli HM125
Sequence of Type 1 fimbrin D-mannose specific adhesin (Escherichia coli K-12) (P08191 whole entry): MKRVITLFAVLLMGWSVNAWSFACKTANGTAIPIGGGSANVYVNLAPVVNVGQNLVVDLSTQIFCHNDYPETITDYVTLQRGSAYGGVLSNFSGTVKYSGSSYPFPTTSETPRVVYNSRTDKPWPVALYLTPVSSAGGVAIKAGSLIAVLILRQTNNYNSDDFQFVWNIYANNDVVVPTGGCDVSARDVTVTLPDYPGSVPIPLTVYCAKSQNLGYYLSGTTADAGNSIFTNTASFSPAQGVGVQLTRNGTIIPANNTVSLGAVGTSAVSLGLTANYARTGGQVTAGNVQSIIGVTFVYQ
Procedure, shortened: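 FimH-CRD-Th-6His (10 μg/mL) coated overnight at 4 °C in 20 mM HEPES, 150 mM NaCl, 1 mM CaCl2, pH 7.4, then blocked with 3% BSA. 4-fold compound dilutions in 5% DMSO competed with streptavidin-peroxidase TM-PAA polymer for 3 h at 25 °C. ABTS read at 415 nm, duplicates. IC50 divided by the IC50 of the heptyl mannoside reference run on the same plate.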

[11] = Plasma protein binding in human by miniatured equilibrium dialysis method; type: ADME, cell-free; conditions: read-out: PPB (converted)
Procedure, shortened: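 Human plasma adjusted to pH 7.5 with analyte at 10 μM, dialysed against 0.1 M phosphate pH 7.5 (MWCO 12-14 K) for 5 h at 37 °C in triplicate. Compartments MeCN-precipitated and measured by LC-MS; fb = 1 − cbuffer/cplasma.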

[12] = Stability of the compound in simulated intestinal fluid assessed as compound remaining after 2 hrs by LC-MS analysis; type: physicochemical; conditions: read-out: Stability
Procedure, shortened: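 Simulated intestinal fluid (phosphate, NaOH, pancreatin, pH 6) at 37 °C, compound at 10 μM, 500 rpm. Samples at 0-120 min MeCN-quenched; LC-MS as % remaining versus initial.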

[13] = molecular target: T1, CD209 antigen (Homo sapiens) (UniProt Q9NNX6); assay: Binding affinity to Fc-IgG-tagged DC-SIGN carbohydrate recognizing domain at 1 mM; procedure, shortened: as §2
T1 sequence (whole entry): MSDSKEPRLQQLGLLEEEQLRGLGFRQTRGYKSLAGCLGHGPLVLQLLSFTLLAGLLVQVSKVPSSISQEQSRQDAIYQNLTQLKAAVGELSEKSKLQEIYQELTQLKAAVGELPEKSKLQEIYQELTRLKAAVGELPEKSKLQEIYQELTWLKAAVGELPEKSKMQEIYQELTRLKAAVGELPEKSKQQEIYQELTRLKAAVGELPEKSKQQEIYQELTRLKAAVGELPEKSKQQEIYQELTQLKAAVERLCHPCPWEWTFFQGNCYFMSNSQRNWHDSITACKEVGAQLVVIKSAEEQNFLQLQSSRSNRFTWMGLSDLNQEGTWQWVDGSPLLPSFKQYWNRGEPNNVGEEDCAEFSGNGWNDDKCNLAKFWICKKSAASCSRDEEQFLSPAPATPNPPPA

[14] = Cmax in plasma of urinary tract infection C3H/HeN mouse model at 50 mg/kg, iv administered as single dose measured after 6 hrs by LC-MS analysis; type: ADME, organism-based; set-up: dose 50 mg/kg, route intravenous; procedure, shortened: as §1
Escherichia coli [15] = assay: Antibacterial activity against Escherichia coli […] infected in urinary tract infection C3H/HeN mouse model assessed as reduction in bacterial count in kidney of mouse at 50 mg/kg, iv administered as single dose 1 hr before infection and measured after 3 hrs post infection
[16] = AUC (0 to 24 hrs) in urine of urinary tract infection C3H/HeN mouse model at 50 mg/kg, iv administered as single dose measured after 6 hrs by LC-MS analysis; type: ADME, organism-based; set-up: time < 24 hr, dose 50 mg/kg, route intravenous; procedure, shortened: as §1
[17] = Thermodynamic solubility of the compound at pH 6.5 after 24 hrs by LC-MS analysis; type: physicochemical; conditions: buffer, read-out: Therm_solubility
Procedure, shortened: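 1 mg solid in 250 μL 50 mM phosphate pH 6.5, sonicated 15 min, shaken 2 h at 25 °C, left 24 h. pH measured, then filtered and diluted; concentration determined by LC-MS.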

Liver = assay: Metabolic stability of the compound in mouse liver microsomes assessed as Cyp 450-mediated degradation at 2 uM after 30 mins by LC-MS analysis in presence of NADPH; conditions: 0.5 h
[18] = Permeability coefficient, log Pe of the compound by PAMPA method; type: ADME; procedure, shortened: as §3
Escherichia coli [19] = assay: Antibacterial activity against Escherichia coli […] infected in urinary tract infection C3H/HeN mouse model assessed as log reduction in bacterial CFU in bladder of mouse at 50 mg/kg, po administered as single dose 1 hr before infection and measured after 3 hrs post infection; type: functional; conditions: route intravenous, in the assay text read “iv administered” for “po administered”
[20] = AUC (0 to 24 hrs) in urine of urinary tract infection C3H/HeN mouse model at 50 mg/kg, po administered as single dose measured after 6 hrs by LC-MS analysis; type: ADME, organism-based; set-up: time < 24 hr, dose 50 mg/kg, route oral
Procedure, shortened: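 Female C3H/HeN mice (19-25 g) gavaged once at 50 mg/kg. Compound dissolved in DMSO and diluted in 1% Tween-80/PBS as a suspension, or given in 200 μL PBS. Blood and urine sampled at 6 min to 24 h, methanol-precipitated, and analysed by LC-MS. For the prodrug, both parent and carboxylate metabolite were measured.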

[21] = Dissociation constant, pKa of the compound by NMR spectrometric analysis; type: physicochemical
Escherichia coli [22] = assay: Antibacterial activity against Escherichia coli […] infected in urinary tract infection C3H/HeN mouse model assessed as log reduction in bacterial CFU in urine of mouse at 50 mg/kg, iv administered as single dose 1 hr before infection and measured after 3 hrs post infection; type: functional
Procedure, shortened: (§4)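 Female C3H/HeN mice dosed iv into the tail vein in 100 μL PBS, then infected transurethrally under isoflurane with 50 μL UPEC UTI89 (~10^9–10^10 CFU/mL; LB 24 h static 37 °C, PBS-washed). Six mice per group, killed 3 h post-inoculation. Urine, bladder and kidneys plated on EMB agar. Log CFU reduction taken against the 3 h untreated control baseline; Mann-Whitney test.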

[23] = molecular target: Type 1 fimbrin D-mannose specific adhesin (Escherichia coli K-12, UniProt P08191); assay: Competitive inhibition of His-tagged FimH carbohydrate recognizing domain expressed in Escherichia coli HM125 using ABTS-substrate after 3 hrs by […] assay
Sequence of Type 1 fimbrin D-mannose specific adhesin (P08191 whole entry, the tested form may be a part): as the sequence (P08191 whole entry) above
Procedure, shortened: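 FimH-CRD-Th-6His from E. coli HM125 coated at 10 μg/mL overnight at 4 °C and blocked with 3% BSA. 4-fold compound dilutions in HEPES buffer pH 7.4 (5% DMSO) plus streptavidin-peroxidase TM-PAA polymer, 3 h at 25 °C. ABTS developed 4 min and read at 415 nm. Duplicates; heptyl mannoside reference on each plate.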

Escherichia coli [24] = assay: Antibacterial activity against Escherichia coli […] infected in urinary tract infection C3H/HeN mouse model assessed as log reduction in bacterial CFU in bladder of mouse at 50 mg/kg, iv administered as single dose 1 hr before infection and measured after 3 hrs post infection; type: functional; procedure, shortened: as §4

Row | Compound | logD [1] | AUC(0-t) at 24 h [2] | remaining at 2 h [3] | Activity [4] | Cmax [5] | Activity (Escherichia coli [6]) | FC (Escherichia coli [7]) | fraction unbound [8] | permeability [9] | Ratio IC50 [10] | fraction unbound [11] | remaining at 2 h [12] | Activity [13] | Cmax [14] | Activity (Escherichia coli [15]) | AUC(0-t) at 24 h [16] | solubility thermodynamic at 24 h [17] | Stability (Liver) | permeability [18] | pKa [21] | further results
1 | CCCCCCCO[C@H]1O[C@H](CO)[C@@H](O)[C@H](O)[C@@H]1O | 1.65 | 34.3 µg·h/mL | 80% | inactive | 951 µg/mL | Active | 1.5 | 0.19 | 21% | 1 | 0.19 | 80% | inactive | 35 µg/mL | Active | 2470 µg·h/mL | > 3000 µg/mL |  |  |  | 
2 | O=C([O-])c1ccc(-c2ccc(O[C@H]3O[C@H](CO)[C@@H](O)[C@H](O)[C@@H]3O)c(Cl)c2)cc1.[Na+] | -0.77 | 20.8 µg·h/mL | 80% | inactive | 588 µg/mL | Active | 2 |  | 3.5% |  |  | 80% | inactive | 39.4 µg/mL | Active | 210 µg·h/mL | > 3000 µg/mL | Stable | impermeable | 3.98 | FC (Escherichia coli [19]): 4; AUC(0-t) at 24 h [20]: 2.7 µg·h/mL
3 | O=C([O-])c1ccc(-c2ccc(O[C@H]3O[C@H](CO)[C@@H](O)[C@H](O)[C@@H]3O)cc2)cc1.[Na+] |  | 19.3 µg·h/mL |  | inactive | 510 µg/mL | Active |  | 0.27 |  | 0.15 | 0.27 |  | inactive | 34.4 µg/mL | Active | 140 µg·h/mL | > 3000 µg/mL | Stable | impermeable | 3.88 | FC (Escherichia coli [22]): >2; IC50 [23]: 17.1 nM; FC (Escherichia coli [24]): 4.5

— ChEMBL document CHEMBL1799951, “FimH antagonists for the oral treatment of urinary tract infections: from design and synthesis to in vitro and in vivo evaluation” (J Med Chem, 2010)
